The target in assay [1] is T1, Toll-like receptor 9 (Mus musculus) (UniProt Q9EQU3).
T1 sequence (whole entry): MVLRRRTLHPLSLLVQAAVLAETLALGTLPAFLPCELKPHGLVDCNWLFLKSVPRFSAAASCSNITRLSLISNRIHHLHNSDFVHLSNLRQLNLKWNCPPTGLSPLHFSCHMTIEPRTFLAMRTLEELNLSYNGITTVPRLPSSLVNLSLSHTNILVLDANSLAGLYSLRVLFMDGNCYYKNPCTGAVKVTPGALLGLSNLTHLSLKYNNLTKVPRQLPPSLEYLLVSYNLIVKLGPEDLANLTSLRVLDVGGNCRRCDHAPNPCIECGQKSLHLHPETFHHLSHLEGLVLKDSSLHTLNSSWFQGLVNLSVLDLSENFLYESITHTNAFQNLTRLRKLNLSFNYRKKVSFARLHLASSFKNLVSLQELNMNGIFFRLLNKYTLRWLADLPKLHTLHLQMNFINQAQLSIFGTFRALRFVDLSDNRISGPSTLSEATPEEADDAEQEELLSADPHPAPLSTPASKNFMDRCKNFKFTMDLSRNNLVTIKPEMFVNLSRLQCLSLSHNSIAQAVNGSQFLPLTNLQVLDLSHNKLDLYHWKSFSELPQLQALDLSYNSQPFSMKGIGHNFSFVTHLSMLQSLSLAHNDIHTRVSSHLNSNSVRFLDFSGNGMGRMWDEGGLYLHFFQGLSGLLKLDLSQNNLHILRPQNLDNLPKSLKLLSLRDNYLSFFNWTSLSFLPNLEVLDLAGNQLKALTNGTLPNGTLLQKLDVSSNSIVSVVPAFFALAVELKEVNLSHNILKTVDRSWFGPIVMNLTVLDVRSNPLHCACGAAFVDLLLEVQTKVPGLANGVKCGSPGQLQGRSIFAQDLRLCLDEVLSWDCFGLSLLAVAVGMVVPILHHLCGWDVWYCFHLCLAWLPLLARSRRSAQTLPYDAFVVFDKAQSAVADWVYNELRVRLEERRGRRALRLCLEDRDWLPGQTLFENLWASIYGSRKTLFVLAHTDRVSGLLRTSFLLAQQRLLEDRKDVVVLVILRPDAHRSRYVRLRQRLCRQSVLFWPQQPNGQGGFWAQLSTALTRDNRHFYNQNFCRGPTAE
As to the kind of experiment: Induction of TLR9-mediated IL6 production in C57BL/6 mouse spleen cells after 24 hrs by ELISA. The class given is cell-based. Summed up: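 C57BL/6 mouse spleen cells were cultured with agonists at 0.1, 0.3, 1, 3 and 10 μg/mL for 24 h. Secreted IL-12 and IL-6 in the supernatants were measured by ELISA. Values are averages of triplicate wells from one representative of at least two independent experiments.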
In general terms: In an ELISA, binding on a coated surface is turned into a signal by an enzyme label.

Assay [2] has as its target T2, Toll-like receptor 9 (Homo sapiens) (UniProt Q9NR96).
T2 sequence (whole entry): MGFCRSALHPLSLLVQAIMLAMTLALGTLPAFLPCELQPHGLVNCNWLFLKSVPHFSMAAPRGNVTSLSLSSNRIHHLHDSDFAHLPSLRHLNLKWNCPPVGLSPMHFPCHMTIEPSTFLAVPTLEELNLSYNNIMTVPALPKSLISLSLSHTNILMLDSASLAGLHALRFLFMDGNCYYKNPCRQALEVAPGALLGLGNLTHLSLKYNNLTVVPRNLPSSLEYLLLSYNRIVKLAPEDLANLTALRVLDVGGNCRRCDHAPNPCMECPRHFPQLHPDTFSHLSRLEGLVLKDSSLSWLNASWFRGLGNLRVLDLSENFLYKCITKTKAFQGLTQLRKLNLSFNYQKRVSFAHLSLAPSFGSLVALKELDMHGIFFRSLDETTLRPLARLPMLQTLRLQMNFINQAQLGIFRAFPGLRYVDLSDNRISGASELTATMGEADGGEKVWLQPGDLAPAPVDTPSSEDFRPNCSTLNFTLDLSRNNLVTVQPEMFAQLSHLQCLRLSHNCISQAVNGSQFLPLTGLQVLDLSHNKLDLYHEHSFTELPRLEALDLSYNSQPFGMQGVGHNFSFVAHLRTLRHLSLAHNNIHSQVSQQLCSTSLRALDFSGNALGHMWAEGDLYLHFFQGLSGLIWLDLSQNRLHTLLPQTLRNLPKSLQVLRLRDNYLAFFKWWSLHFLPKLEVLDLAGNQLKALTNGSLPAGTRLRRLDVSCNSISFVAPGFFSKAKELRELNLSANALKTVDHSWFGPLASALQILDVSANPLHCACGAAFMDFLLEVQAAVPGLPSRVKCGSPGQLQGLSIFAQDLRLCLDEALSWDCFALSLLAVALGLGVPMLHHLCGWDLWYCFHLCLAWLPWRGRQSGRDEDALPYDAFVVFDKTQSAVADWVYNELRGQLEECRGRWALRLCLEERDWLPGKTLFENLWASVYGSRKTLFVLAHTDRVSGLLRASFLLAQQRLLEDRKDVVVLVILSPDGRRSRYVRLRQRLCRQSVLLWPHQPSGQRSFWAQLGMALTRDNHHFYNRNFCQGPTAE
As to the kind of experiment: Induction of TLR9-mediated immune stimulation in human PBMC assessed as IL6 production at 10 ug/ml after 24 hrs by luminex multiplex assay (RVb = 0.01 ng/ml).

Assay [3] deals with T2, Toll-like receptor 9 (Homo sapiens). As to the kind of experiment: Induction of TLR9-mediated immune stimulation in human PBMC assessed as IL12 production at 2 ug/ml after 24 hrs by luminex multiplex assay (RVb = 0.00 ng/ml).
Assay [4] shares this target. As to the kind of experiment: Induction of TLR9-mediated immune stimulation in human PBMC assessed as IL12 production at 10 ug/ml after 24 hrs by luminex multiplex assay (RVb = 0.00 ng/ml).
Assay [5] has the same target. As to the kind of experiment: Induction of TLR9-mediated immune stimulation in human PBMC assessed as MIP1alpha production at 2 ug/ml after 24 hrs by luminex multiplex assay (RVb = 0.01 ng/ml).
The target is the same in assay [6]. As to the kind of experiment: Induction of TLR9-mediated immune stimulation in human PBMC assessed as MIP1alpha production at 10 ug/ml after 24 hrs by luminex multiplex assay (RVb = 0.01 ng/ml).
Assay [7] has the same target. As to the kind of experiment: Induction of TLR9-mediated immune stimulation in human PBMC assessed as IP10 production at 2 ug/ml after 24 hrs by luminex multiplex assay (RVb = 0.00 ng/ml).
For assay [8] the target is unchanged. As to the kind of experiment: Induction of TLR9-mediated immune stimulation in human PBMC assessed as IP10 production at 10 ug/ml after 24 hrs by luminex multiplex assay (RVb = 0.00 ng/ml).
The target is the same in assay [9]. As to the kind of experiment: Induction of TLR9-mediated immune stimulation in human PBMC assessed as RANTES production at 10 ug/ml after 24 hrs by luminex multiplex assay (RVb = 0.05 +/- 0.04 ng/ml).
A further assay has as its system Mus musculus. As to the kind of experiment: Immunostimulatory activity in C57BL/6 mouse assessed as increase in serum IL12 level at 1 mg/kg, sc after 2 hrs by ELISA. The format is functional, organism-based. Details: dose 1 mg/kg. In a few lines:
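Female C57BL/6 mice (n=3) received a single subcutaneous agonist dose of 1 mg/kg. Blood was taken by retro-orbital bleeding 2 h later, and serum IL-12 was measured by sandwich ELISA. Values are the mean of three mice ± SD.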

Calls of active or inactive are those of the source. The calls are words filed in the database; no cut-off is given here.

With `Cc1cn([C@H]2C[C@H](OCCOCCOCCOCCOP(=O)(S)O[C@H]3C[C@H](n4cc(C)c(=O)[nH]c4=O)O[C@@H]3COP(=O)(S)O[C@H]3[C@@H](O)[C@H](n4ccc(N)nc4=O)O[C@@H]3COP(=O)(S)O[C@H]3C[C@H](n4cc(C)c(=O)[nH]c4=O)O[C@@H]3COP(=O)(S)O[C@H]3C[C@H](n4cc(C)c(=O)[nH]c4=O)O[C@@H]3COP(=O)(S)O[C@H]3C[C@H](n4ccc5c(=O)[nH]c(N)nc54)O[C@@H]3COP(=O)(S)O[C@H]3[C@@H](O)[C@H](n4ccc(N)nc4=O)O[C@@H]3COP(=O)(S)O[C@H]3C[C@H](n4cc(C)c(=O)[nH]c4=O)O[C@@H]3COP(=O)(S)O[C@H]3[C@@H](O)[C@H](n4cnc5c(=O)[nH]c(N)nc54)O[C@@H]3COP(=O)(S)O[C@H]3C[C@H](n4cc(C)c(=O)[nH]c4=O)O[C@@H]3COP(=O)(S)O[C@H]3[C@@H](O)[C@H](n4ccc(N)nc4=O)O[C@@H]3COP(=O)(S)O[C@H]3C[C@H](n4cc(C)c(=O)[nH]c4=O)O[C@@H]3CO)[C@@H](COP(=O)(S)O[C@H]3[C@@H](O)[C@H](n4ccc(N)nc4=O)O[C@@H]3COP(=O)(S)O[C@H]3C[C@H](n4cc(C)c(=O)[nH]c4=O)O[C@@H]3COP(=O)(S)O[C@H]3C[C@H](n4cc(C)c(=O)[nH]c4=O)O[C@@H]3COP(=O)(S)O[C@H]3C[C@H](n4ccc5c(=O)[nH]c(N)nc54)O[C@@H]3COP(=O)(S)O[C@H]3[C@@H](O)[C@H](n4ccc(N)nc4=O)O[C@@H]3COP(=O)(S)O[C@H]3C[C@H](n4cc(C)c(=O)[nH]c4=O)O[C@@H]3COP(=O)(S)O[C@H]3[C@@H](O)[C@H](n4cnc5c(=O)[nH]c(N)nc54)O[C@@H]3COP(=O)(S)O[C@H]3C[C@H](n4cc(C)c(=O)[nH]c4=O)O[C@@H]3COP(=O)(S)O[C@H]3[C@@H](O)[C@H](n4ccc(N)nc4=O)O[C@@H]3COP(=O)(S)O[C@H]3C[C@H](n4cc(C)c(=O)[nH]c4=O)O[C@@H]3CO)O2)c(=O)[nH]c1=O` (stereo not given in full), the Activity result in assay [1] is “Dose-dependent effect”; in assay [2], 0.58 ng/mL; in assay [3], 0.11 ng/mL; in assay [4], 0.15 ng/mL; in assay [5] it was 0.04 ng/mL; in [6] it was 0.27 ng/mL. Also, the Activity was 0.02 ng/mL in assay [7], 0.03 ng/mL in assay [8] and 1.09 ng/mL in [9]. Further, in the assay on Mus musculus, the outcome was Active.

Take `Cc1cn([C@H]2C[C@H](OCC(O)COP(=O)(S)O[C@H]3C[C@H](n4cc(C)c(=O)[nH]c4=O)O[C@@H]3COP(=O)(S)O[C@H]3[C@@H](O)[C@H](n4ccc(N)nc4=O)O[C@@H]3COP(=O)(S)O[C@H]3C[C@H](n4cc(C)c(=O)[nH]c4=O)O[C@@H]3COP(=O)(S)O[C@H]3C[C@H](n4cc(C)c(=O)[nH]c4=O)O[C@@H]3COP(=O)(S)O[C@H]3C[C@H](n4ccc5c(=O)[nH]c(N)nc54)O[C@@H]3COP(=O)(S)O[C@H]3[C@@H](O)[C@H](n4ccc(N)nc4=O)O[C@@H]3COP(=O)(S)O[C@H]3C[C@H](n4cc(C)c(=O)[nH]c4=O)O[C@@H]3COP(=O)(S)O[C@H]3[C@@H](O)[C@H](n4cnc5c(=O)[nH]c(N)nc54)O[C@@H]3COP(=O)(S)O[C@H]3C[C@H](n4cc(C)c(=O)[nH]c4=O)O[C@@H]3COP(=O)(S)O[C@H]3[C@@H](O)[C@H](n4ccc(N)nc4=O)O[C@@H]3COP(=O)(S)O[C@H]3C[C@H](n4cc(C)c(=O)[nH]c4=O)O[C@@H]3CO)[C@@H](COP(=O)(S)O[C@H]3[C@@H](O)[C@H](n4ccc(N)nc4=O)O[C@@H]3COP(=O)(S)O[C@H]3C[C@H](n4cc(C)c(=O)[nH]c4=O)O[C@@H]3COP(=O)(S)O[C@H]3C[C@H](n4cc(C)c(=O)[nH]c4=O)O[C@@H]3COP(=O)(S)O[C@H]3C[C@H](n4ccc5c(=O)[nH]c(N)nc54)O[C@@H]3COP(=O)(S)O[C@H]3[C@@H](O)[C@H](n4ccc(N)nc4=O)O[C@@H]3COP(=O)(S)O[C@H]3C[C@H](n4cc(C)c(=O)[nH]c4=O)O[C@@H]3COP(=O)(S)O[C@H]3[C@@H](O)[C@H](n4cnc5c(=O)[nH]c(N)nc54)O[C@@H]3COP(=O)(S)O[C@H]3C[C@H](n4cc(C)c(=O)[nH]c4=O)O[C@@H]3COP(=O)(S)O[C@H]3[C@@H](O)[C@H](n4ccc(N)nc4=O)O[C@@H]3COP(=O)(S)O[C@H]3C[C@H](n4cc(C)c(=O)[nH]c4=O)O[C@@H]3CO)O2)c(=O)[nH]c1=O` (stereo not given in full): the Activity result in assay [1] is “Dose-dependent effect”; in assay [2], 0.5 ng/mL; in assay [3], 0.14 ng/mL; in assay [4], 0.17 ng/mL; in assay [5] it was 0.05 ng/mL; in assay [6], 0.37 ng/mL. In addition, the results for the Activity in assay [7], in assay [8] and in [9] were 0.03 ng/mL, 0.01 ng/mL and 1.67 ng/mL, respectively. The outcome in the assay with Mus musculus was Active.

Source of the values: ChEMBL document CHEMBL1157912, “Impact of nature and length of linker incorporated in agonists on toll-like receptor 9-mediated immune responses” (J Med Chem, 2010).
